# Results as given in ChEMBL document CHEMBL4251567 (Eur J Med Chem, 2018).
# What was measured:
# [1] = molecular target: Histone deacetylase 1 (Homo sapiens) (UniProt Q13547); experiment: Inhibition of HDAC1 in human HeLa-S3 cell lysates assessed as remaining activity at 4 x 10^-6 M preincubated for 15 mins followed by HDAC-Glo substrate addition measured after 30 to 40 mins by […] relative to control
# Outline: (§1)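 HDAC1 was captured from HeLa-S3 lysate (100 μg/mL) onto wells precoated with anti-HDAC1 antibody (10 μg/mL, carbonate buffer pH 9.4) and milk-blocked, 1 h at 4 °C, then washed. Inhibitor in DMSO was added in HDAC-Glo buffer for 15 min at room temperature. HDAC-Glo reagent was added and luminescence read after 30-40 min. Concentrations are final. No-antibody background subtracted; % of DMSO control.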
# [2] = molecular target: Histone deacetylase 2 (Homo sapiens) (UniProt Q92769); experiment: Inhibition of HDAC2 in human HeLa-S3 cell lysates assessed as remaining activity at 4 x 10^-6 M preincubated for 15 mins followed by HDAC-Glo substrate addition […] relative to control
# Chain of Histone deacetylase 2 (Homo sapiens) (Q92769 whole entry, canonical isoform): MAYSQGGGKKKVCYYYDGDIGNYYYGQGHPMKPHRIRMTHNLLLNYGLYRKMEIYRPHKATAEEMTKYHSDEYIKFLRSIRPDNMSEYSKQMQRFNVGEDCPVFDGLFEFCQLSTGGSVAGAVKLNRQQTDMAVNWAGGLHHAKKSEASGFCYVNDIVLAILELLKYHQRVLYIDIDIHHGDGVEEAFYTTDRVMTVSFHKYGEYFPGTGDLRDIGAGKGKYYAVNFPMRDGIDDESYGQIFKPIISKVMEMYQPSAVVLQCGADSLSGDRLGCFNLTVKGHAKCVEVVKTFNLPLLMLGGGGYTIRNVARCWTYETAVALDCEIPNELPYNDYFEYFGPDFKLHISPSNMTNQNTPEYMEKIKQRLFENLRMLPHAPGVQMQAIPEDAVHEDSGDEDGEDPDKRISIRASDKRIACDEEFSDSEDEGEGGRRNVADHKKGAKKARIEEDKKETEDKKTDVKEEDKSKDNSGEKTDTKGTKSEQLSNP
# [3] = molecular target: Histone deacetylase 3 (Homo sapiens) (UniProt O15379); experiment: Inhibition of HDAC3 in human HeLa-S3 cell lysates assessed as remaining activity at 1.6 x 10^-5 M preincubated for 15 mins followed by HDAC-Glo substrate addition measured after 30 to 40 mins by […] relative to control
# Chain of Histone deacetylase 3 (Homo sapiens) (O15379 whole entry): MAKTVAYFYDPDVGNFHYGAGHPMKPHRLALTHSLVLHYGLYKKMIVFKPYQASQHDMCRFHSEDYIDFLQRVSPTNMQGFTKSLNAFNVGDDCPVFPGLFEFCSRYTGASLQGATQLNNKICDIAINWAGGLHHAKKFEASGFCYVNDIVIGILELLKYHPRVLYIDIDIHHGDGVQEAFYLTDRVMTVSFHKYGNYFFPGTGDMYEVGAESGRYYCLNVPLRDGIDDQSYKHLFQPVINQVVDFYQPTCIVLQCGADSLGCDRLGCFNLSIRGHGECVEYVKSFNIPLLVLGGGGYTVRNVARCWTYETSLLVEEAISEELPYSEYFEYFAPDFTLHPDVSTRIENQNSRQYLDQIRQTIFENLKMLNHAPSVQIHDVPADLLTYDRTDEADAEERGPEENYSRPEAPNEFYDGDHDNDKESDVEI
# Outline: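 Antibody-capture (ELISA-type) assay: HDAC antibody coated in carbonate/bicarbonate buffer pH 9.4, wells blocked with 5% milk in TBST. HeLa-S3 lysate added at 1 mg/mL for HDAC3, 1 h at 4 °C, then washed. Inhibitor in DMSO preincubated 15 min at RT in HDAC-Glo buffer. HDAC-Glo reagent added, luminescence read after 30-40 min. Concentrations are final. Background = no-antibody well; activity given as % of DMSO control.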
# [4] = molecular target: T1, Histone deacetylase (Homo sapiens) (UniProt Q13547+O15379+Q9UBN7+Q92769+Q9UQL6+Q8WUI4+Q9BY41+Q96DB2+P56524+Q9UKV0+Q969S8); experiment: Inhibition of HDAC in human HeLa-S3 cell lysates assessed as residual activity at 2.4 x 10^-5 M preincubated for 15 mins followed by HDAC-Glo substrate addition measured after 35 mins by […] relative to control; type: protein assay
# [5] = molecular target: Histone deacetylase 1 (Homo sapiens) (UniProt Q13547); experiment: Inhibition of HDAC1 in human HeLa-S3 cell lysates assessed as remaining activity at 1 x 10^-6 M preincubated for 15 mins followed by HDAC-Glo substrate addition measured after 30 to 40 mins by fluorimetric method relative to control; outline: as §1
# [6] = molecular target: T1, Histone deacetylase (Homo sapiens); experiment: Inhibition of HDAC in human HeLa-S3 cell lysates assessed as residual activity at 1.2 x 10^-5 M preincubated for 15 mins followed by HDAC-Glo substrate addition measured after 35 mins by […] relative to control; type: protein assay
# [7] = molecular target: Histone deacetylase 2 (Homo sapiens) (UniProt Q92769); experiment: Inhibition of HDAC2 in human HeLa-S3 cell lysates assessed as remaining activity at 8 x 10^-6 M preincubated for 15 mins followed by HDAC-Glo substrate addition measured after 30 to 40 mins by […] relative to control
# Outline: (§2)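 Same antibody-capture format as the other class I isoforms. HeLa-S3 lysate added at 100 μg/mL for HDAC1 and HDAC2, 1 h at 4 °C, then washed. Inhibitor in DMSO preincubated 15 min at RT; HDAC-Glo reagent added and luminescence read after 30-40 min. Concentrations are final. Signal corrected against a well without antibody; activity expressed as % of DMSO control.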
# [8] = molecular target: T2, Protein deacetylase HDAC6 (Homo sapiens) (UniProt Q9UBN7); experiment: Inhibition of HDAC6 in human HeLa-S3 cell lysates assessed as remaining activity at 5 uM preincubated for 15 mins followed by HDAC-Glo substrate addition measured after 30 to 40 mins by […] relative to control
# T2 sequence (whole entry): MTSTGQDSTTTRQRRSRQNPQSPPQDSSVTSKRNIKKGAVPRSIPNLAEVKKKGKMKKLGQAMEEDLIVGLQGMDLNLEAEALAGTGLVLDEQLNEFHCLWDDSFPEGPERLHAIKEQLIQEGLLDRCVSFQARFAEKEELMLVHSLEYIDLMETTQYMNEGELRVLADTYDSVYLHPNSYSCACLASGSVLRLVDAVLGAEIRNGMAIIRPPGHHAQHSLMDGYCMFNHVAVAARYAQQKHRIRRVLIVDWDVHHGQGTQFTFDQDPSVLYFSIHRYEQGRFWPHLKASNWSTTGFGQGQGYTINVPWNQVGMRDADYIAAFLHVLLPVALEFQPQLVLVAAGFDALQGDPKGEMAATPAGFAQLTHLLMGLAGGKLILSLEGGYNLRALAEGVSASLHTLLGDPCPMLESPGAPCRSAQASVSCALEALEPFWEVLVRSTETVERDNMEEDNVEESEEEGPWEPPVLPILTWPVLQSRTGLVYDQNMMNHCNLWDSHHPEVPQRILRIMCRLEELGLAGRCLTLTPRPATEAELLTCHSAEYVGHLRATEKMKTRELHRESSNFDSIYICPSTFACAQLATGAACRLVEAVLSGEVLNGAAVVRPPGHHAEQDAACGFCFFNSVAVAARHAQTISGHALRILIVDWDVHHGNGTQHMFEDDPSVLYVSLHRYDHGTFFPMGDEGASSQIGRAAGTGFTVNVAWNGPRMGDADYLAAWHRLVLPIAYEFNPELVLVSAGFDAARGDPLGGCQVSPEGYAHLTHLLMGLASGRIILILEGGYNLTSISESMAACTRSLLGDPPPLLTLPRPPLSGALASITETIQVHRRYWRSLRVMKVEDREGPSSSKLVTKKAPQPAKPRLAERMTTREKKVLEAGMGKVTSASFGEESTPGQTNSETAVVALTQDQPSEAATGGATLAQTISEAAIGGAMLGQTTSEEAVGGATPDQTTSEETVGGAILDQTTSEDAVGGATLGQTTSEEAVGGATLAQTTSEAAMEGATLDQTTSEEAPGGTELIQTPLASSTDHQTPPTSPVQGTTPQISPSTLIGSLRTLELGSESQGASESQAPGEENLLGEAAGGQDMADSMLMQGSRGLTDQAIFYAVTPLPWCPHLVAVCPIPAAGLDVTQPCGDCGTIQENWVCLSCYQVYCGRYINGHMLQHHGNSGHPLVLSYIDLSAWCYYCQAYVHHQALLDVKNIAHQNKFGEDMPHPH
# Outline: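 HDAC6 captured on an anti-HDAC6 antibody-coated plate (2 μg/mL, pH 9.4 carbonate buffer, milk-blocked). HeLa-S3 lysate loaded at 1 mg/mL, 1 h at 4 °C, then washed. 15 min RT preincubation with inhibitor in DMSO; HDAC-Glo reagent added, luminescence read at 30-40 min. Concentrations are final. Background = no-antibody well; values are % activity versus DMSO control.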
# [9] = molecular target: Histone deacetylase 2 (Homo sapiens) (UniProt Q92769); experiment: Inhibition of HDAC2 in human HeLa-S3 cell lysates assessed as remaining activity at 5 uM preincubated for 15 mins followed by HDAC-Glo substrate addition measured after 30 to 40 mins by […] relative to control; outline: as §2
# Chain of Histone deacetylase 1 (Homo sapiens) (Q13547 whole entry): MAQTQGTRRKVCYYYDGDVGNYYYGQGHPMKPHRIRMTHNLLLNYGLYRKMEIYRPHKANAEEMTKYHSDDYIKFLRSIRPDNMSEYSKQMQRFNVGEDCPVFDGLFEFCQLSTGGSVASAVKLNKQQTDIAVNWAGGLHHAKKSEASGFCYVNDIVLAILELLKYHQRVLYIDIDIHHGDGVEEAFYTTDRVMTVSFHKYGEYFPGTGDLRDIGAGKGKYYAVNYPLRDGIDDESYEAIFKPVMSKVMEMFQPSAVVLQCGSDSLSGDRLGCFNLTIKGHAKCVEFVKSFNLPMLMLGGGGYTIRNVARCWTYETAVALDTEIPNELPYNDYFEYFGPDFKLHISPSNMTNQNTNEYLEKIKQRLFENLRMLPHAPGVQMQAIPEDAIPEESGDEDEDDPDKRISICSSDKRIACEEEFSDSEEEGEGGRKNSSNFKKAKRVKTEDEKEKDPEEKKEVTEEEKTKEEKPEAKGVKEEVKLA
SMILES,Activity [1],Activity [2],Activity [3],Activity [4],Activity [5],Activity [6],Activity [7],Activity [8],Activity [9]
CCC(CCCC(=O)Nc1ccccc1)CCC(=O)NO (centres undefined),58%,59%,17%,31%,81%,53%,34%,–,–
O=C(CCC(CCCC(=O)Nc1ccccc1)Cc1ccccc1)NO (racemic),–,–,–,–,–,–,–,2.9%,92%
